According to PubChem BioAssay:
Active and inactive are the calls of the source.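 The calls were made as follows, unless noted: active = viability loss from added drug above about 55%, and viability with drug at most 40%, in both replicates (limit read from the data, passing the limit was not always enough); inconclusive = both conditions met in only one replicate; inactive = neither replicate meets both conditions.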

Assays:
[1] = reducers of endogenous Her2 protein level, primary screen, SKBR3 breast tumor cells, AlphaScreen, ATP viability (AID 461;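 active = Her2 level under about 52% in both replicate screens, with viability over 70% of control, limit read from the data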;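 as to Her2 level: lower value means less Her2 protein in the cells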;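 as to viability: percent of carrier control wells set as 100% viability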); details: 18-24 h, measured here: SKBR3 viability, ATP luminescence, at 10 µM
[2] = molecular target: Receptor tyrosine-protein kinase erbB-2 (Homo sapiens) (UniProt P04626); test: as above; details: 18-24 h, at 10 µM, stronger effect = lower value
[3] = SK-BR-3 cell growth inhibitors, pilot screen, 24 h, human (AID 572;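 active = viability at or below 10% of carrier control in both of two separate runs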;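 also: compound exposure lasted between 18 and 24 h rather than exactly 24 h; 100% = carrier-treated control wells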); details: SK-BR-3 viability, CellTiter-Glo luminescence, at 10 µM, stronger effect = lower value
[4] = HUVEC growth inhibition – cell-based, human, primary screen (AID 575;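 active = viability at or below 30% in both replicate assays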;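 also: 100% = median of untreated cell wells with 0.1% DMSO on each plate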); details: HUVEC proliferation, CellTiter-Glo luminescence, 72 h; at 10 µM; stronger effect = lower value
How it was run: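 Material: primary human umbilical vein endothelial cells / Schedule: 72 h exposure, 37 °C, 5% CO2, 30 min RT equilibration / Signal: ATP-based CellTiter-Glo luminescent read / Read-out basis: percent of median DMSO-control luminescence / Control set: 32 DMSO-only cell-control wells (high), 32 MePR drug-control wells (low) per plate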

[5] = growth inhibitors of H69AR lung tumor, primary screen, human, duplicate replicates (AID 580;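 active = viability at or under a set limit in both replicates, limit being median viability minus 3 SD, cut at about 48% in these data, passing the limit was not always enough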;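 also: 100% = mean luminescence of untreated wells and 0% = no signal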); details: H69AR lung tumor cells viability, ATP luminescence, 72 h; at 10 µM; stronger effect = lower value
[6] = reversal of MRP1-mediated doxorubicin resistance, pilot screen, H69AR cells, doxorubicin co-treatment (AID 601); details: CellTiter-Glo, 72 h, at 10 µM; for differential viability (reversal): stronger effect = higher value
[7] = 384-well plate pilot, post-Golgi transport modulator project, inhibition of yeast transport mutant growth (AID 636; in the data active = inhibition above about 31%); details: absorbance 615 nm, about 18 h, stronger effect = higher value
[8] = growth suppression of yeast trafficking mutant, preliminary HTS, modulators of trafficking downstream of Golgi apparatus project, 1536-format plate, OD 615 nm (AID 637; in the data active = inhibition above about 30%); details: yeast transport mutant growth, absorbance 615 nm, 18 h; stronger effect = higher value
[9] = H69AR cells + 2 uM doxorubicin, measured here: viability with 2 uM doxorubicin, stronger effect = lower value
[10] = H69AR cells, compound alone cytotoxicity

Receptor tyrosine-protein kinase erbB-2 (Homo sapiens), sequence (P04626 whole entry, looked up): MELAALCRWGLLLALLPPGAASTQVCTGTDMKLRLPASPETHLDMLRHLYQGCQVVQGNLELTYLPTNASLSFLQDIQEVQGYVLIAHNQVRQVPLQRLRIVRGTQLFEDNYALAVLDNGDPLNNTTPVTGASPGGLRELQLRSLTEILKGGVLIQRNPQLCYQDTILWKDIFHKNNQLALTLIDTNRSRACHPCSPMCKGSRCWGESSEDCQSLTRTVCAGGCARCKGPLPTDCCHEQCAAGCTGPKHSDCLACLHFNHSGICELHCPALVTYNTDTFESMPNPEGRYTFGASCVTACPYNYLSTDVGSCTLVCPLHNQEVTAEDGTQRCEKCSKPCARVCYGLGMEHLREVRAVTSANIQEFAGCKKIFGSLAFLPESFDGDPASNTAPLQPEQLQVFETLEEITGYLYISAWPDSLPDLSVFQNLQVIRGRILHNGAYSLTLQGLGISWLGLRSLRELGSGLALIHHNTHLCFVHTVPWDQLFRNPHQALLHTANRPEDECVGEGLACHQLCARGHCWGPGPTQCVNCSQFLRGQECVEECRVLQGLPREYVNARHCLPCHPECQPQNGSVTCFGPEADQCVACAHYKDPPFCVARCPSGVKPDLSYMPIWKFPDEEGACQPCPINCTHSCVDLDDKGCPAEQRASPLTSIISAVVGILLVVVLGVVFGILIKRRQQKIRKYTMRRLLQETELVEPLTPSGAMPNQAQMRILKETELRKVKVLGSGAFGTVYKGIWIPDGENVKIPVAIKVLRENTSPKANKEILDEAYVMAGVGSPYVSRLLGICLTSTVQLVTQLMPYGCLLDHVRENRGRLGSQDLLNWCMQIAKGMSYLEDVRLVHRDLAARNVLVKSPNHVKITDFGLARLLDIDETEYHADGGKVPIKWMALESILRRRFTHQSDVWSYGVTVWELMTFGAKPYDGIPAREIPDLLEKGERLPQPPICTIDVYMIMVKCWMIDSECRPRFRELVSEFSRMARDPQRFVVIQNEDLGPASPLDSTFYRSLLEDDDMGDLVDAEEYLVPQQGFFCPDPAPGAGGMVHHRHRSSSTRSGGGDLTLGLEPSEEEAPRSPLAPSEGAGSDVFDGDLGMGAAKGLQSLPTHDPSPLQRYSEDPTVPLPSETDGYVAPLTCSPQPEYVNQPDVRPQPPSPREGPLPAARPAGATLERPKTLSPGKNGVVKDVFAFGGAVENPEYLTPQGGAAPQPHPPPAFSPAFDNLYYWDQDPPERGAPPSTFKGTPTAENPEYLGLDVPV

| Compound | viability [1] [%] | Her2 level [2] | viability [3] | viability [4] | viability [5] | differential viability (reversal) ([6]; H69AR cells + 2 uM doxorubicin) | viability [6, 9] [%] | viability [6, 10] [%] | inhibition [7] | inhibition [8] |
| --- | --- | --- | --- | --- | --- | --- | --- | --- | --- | --- |
| CCOC(=O)CC1=C(C(=O)OCC)C(c2ccc(C)o2)C(C#N)=C(N)O1 (stereo not given) | 95 | 104% (inactive) | 95% (inactive) | 107% (inactive) | 85.6% (inactive) | 8.26% (inactive) | 77.3 | 85.6 | 0.65% (inactive) | -9.05% (inactive) |
| Cc1cc(O)c(C(C)C)cc1N=C1CSC(=O)N1 | 89 | 78.5% (inactive) | 89% (inactive) | 95.3% (inactive) | 87.7% (inactive) | 1.7% (inactive) | 86 | 87.7 | -2.11% (inactive) | -1.82% (inactive) |
| CCOc1ccc(C(=O)N(Cc2ccc(N(C)C)cc2)C2CCS(=O)(=O)C2)cc1 (stereo not given) | 114 | 121% (inactive) | 114% (inactive) | 101% (inactive) | 88.1% (inactive) | -16.6% (inactive) | 105 | 88.1 | -1.18% (inactive) | 2.79% (inactive) |
| CCOC(=O)C1CCCN(Cc2nc(N)nc(Nc3ccc(C)cc3)n2)C1 (stereo not given) | 99.5 | 78% (inactive) | 99.5% (inactive) | 80% (inactive) | 87.4% (inactive) | -1.19% (inactive) | 88.6 | 87.4 | 0% (inactive) | 7.54% (inactive) |
| O=C(CN1C(=O)NC2(CCCCCC2)C1=O)N1CCC(Cc2ccccc2)CC1 | 87 | 94.5% (inactive) | 87% (inactive) | 77.2% (inactive) | 86.7% (inactive) | -4.21% (inactive) | 90.9 | 86.7 | -5.33% (inactive) | 2.46% (inactive) |
| CCOC(=O)C(NC(=O)c1ccccc1)(Nc1cc(C)on1)C(F)(F)F (stereo not given) | 106 | 90.5% (inactive) | 106% (inactive) | 101% (inactive) | 97.7% (inactive) | 11.1% (inactive) | 86.6 | 97.7 | -0.93% (inactive) | -1.61% (inactive) |
| CCN(CC)S(=O)(=O)N1CCC(C(=O)NCC2COc3ccccc3O2)CC1 (stereo not given) | 94 | 114% (inactive) | 94% (inactive) | 109% (inactive) | 97.3% (inactive) | -9.32% (inactive) | 107 | 97.3 | -0.79% (inactive) | 3.65% (inactive) |
| COC(=O)Cn1cnc2c(nnn2-c2ccc(C)cc2)c1=O | 86 | 108% (inactive) | 86% (inactive) | 112% (inactive) | 94.7% (inactive) | 7% (inactive) | 87.7 | 94.7 | -6.62% (inactive) | -2.17% (inactive) |
| CCC(=O)/C=C1\Sc2ccc(OC)cc2N1CCO | 120 | 98% (inactive) | 120% (inactive) | 98.6% (inactive) | 87.8% (inactive) | 2.07% (inactive) | 85.7 | 87.8 | -4.21% (inactive) | -4.68% (inactive) |
| CCCS(=O)(=O)N1CCN(C(=O)c2cccs2)CC1 | 99.5 | 99.5% (inactive) | 99.5% (inactive) | 110% (inactive) | 99.9% (inactive) | -0.9% (inactive) | 101 | 99.9 | -1.07% (inactive) | 2.95% (inactive) |
| COC(=O)CCCCCNc1ccc(C(=O)OC)cc1N | 107 | 86% (inactive) | 107% (inactive) | 98.5% (inactive) | 91.5% (inactive) | 6.14% (inactive) | 85.4 | 91.5 | -7.16% (inactive) | -6.5% (inactive) |
| Cc1onc(-c2ccccc2)c1C(=O)Nc1ccnn1C1CCCCC1 | 99.5 | 97.5% (inactive) | 99.5% (inactive) | 91.3% (inactive) | 90.6% (inactive) | -4.68% (inactive) | 95.3 | 90.6 | -5.6% (inactive) | -2.95% (inactive) |
| c1ccc(N2CCN(Cc3ccnc4ccccc34)CC2)cc1 | 98 | 81.5% (inactive) | 98% (inactive) | 71.2% (inactive) | 72.4% (inactive) | -21.1% (inactive) | 93.5 | 72.4 | -6.22% (inactive) | -0.82% (inactive) |
| Nc1nc(C2C(=O)CCCC2=O)cs1 | 97.5 | 99.5% (inactive) | 97.5% (inactive) | 102% (inactive) | 103% (inactive) | 5.64% (inactive) | 97.6 | 103 | -2.89% (inactive) | 4.1% (inactive) |
| Cc1cc(C)n(CC2CC(=O)N(c3ccc(Cl)c(Cl)c3)C2=O)n1 (stereo not given) | 112 | 96.5% (inactive) | 112% (inactive) | 89.9% (inactive) | 104% (inactive) | 10.4% (inactive) | 93.4 | 104 | -4.79% (inactive) | -9.05% (inactive) |
| Cn1nnnc1SCSc1nnnn1C | 84 | 83% (inactive) | 84% (inactive) | 95.5% (inactive) | 96.9% (inactive) | 7.5% (inactive) | 89.4 | 96.9 | -5% (inactive) | -0.95% (inactive) |

| Compound | viability [1] [%] | Her2 level [2] | viability [3] | viability [4] | viability [5] | differential viability (reversal) ([6]; H69AR cells + 2 uM doxorubicin) | viability [6, 9] [%] | viability [6, 10] [%] | inhibition [7] | inhibition [8] |
| --- | --- | --- | --- | --- | --- | --- | --- | --- | --- | --- |
| CCc1nnc2n1N=C(c1ccc(-c3ccc(Cl)cc3Cl)o1)CS2 | 99.5 | 81.5% (inactive) | 99.5% (inactive) | 110% (inactive) | 108% (inactive) | 23.9% (inactive) | 84.4 | 108 | -2.99% (inactive) | -3.17% (inactive) |
| N#CCCCN1C(=O)C(O)(CC(=O)c2ccc3c(c2)OCCO3)c2ccccc21 (stereo not given) | 100 | 93.5% (inactive) | 100% (inactive) | 89.5% (inactive) | 85.3% (inactive) | 6.12% (inactive) | 79.2 | 85.3 | -2.89% (inactive) | -9.03% (inactive) |
| CC1(C)CC(=O)C(C#N)=C(NCCCO)C1 | 99.5 | 98.5% (inactive) | 99.5% (inactive) | 91.5% (inactive) | 100% (inactive) | -2.31% (inactive) | 103 | 100 | -1.2% (inactive) | 0.97% (inactive) |
| Cc1[nH]c(=O)[nH]c(=O)c1S(=O)(=O)N1CCCC(C(=O)NCc2ccco2)C1 (stereo not given) | 102 | 80% (inactive) | 102% (inactive) | 96.3% (inactive) | 86.4% (inactive) | -1.73% (inactive) | 88.1 | 86.4 | -3.82% (inactive) | 0.67% (inactive) |
| Cc1cc(C)cc(-n2nnc(C(=O)NCc3ccco3)c2N)c1 | 101 | 82% (inactive) | 101% (inactive) | 89.4% (inactive) | 88.5% (inactive) | -4.65% (inactive) | 93.2 | 88.5 | -0.14% (inactive) | -4.92% (inactive) |
| c1ccc2c(c1)CC(N1CCCCC1)c1ccccc1N2 (stereo not given) | 79.5 | 91% (inactive) | 79.5% (inactive) | 90.1% (inactive) | 91.5% (inactive) | 4.69% (inactive) | 86.8 | 91.5 | -1.82% (inactive) | -3.93% (inactive) |
| COc1ccc(N2C(=O)CC(NC3CC3)C2=O)cc1 (stereo not given) | 100 | 89.5% (inactive) | 100% (inactive) | 94.7% (inactive) | 91.2% (inactive) | 0.64% (inactive) | 90.5 | 91.2 | -3.82% (inactive) | -6% (inactive) |
| Cc1nnc(SCC(=O)Nc2ccc(Br)cn2)[nH]c1=O | 118 | 85% (inactive) | 118% (inactive) | 98.7% (inactive) | 98.3% (inactive) | 4.71% (inactive) | 93.6 | 98.3 | 1.84% (inactive) | 8.17% (inactive) |
| CCC(CC)C(=O)Nc1cccc(C(=O)NCc2ccco2)c1 | 94 | 104% (inactive) | 94% (inactive) | 100% (inactive) | 69.1% (inactive) | -20.5% (inactive) | 89.6 | 69.1 | -3.24% (inactive) | -1.64% (inactive) |
| Cc1ccccc1NC(=O)N1C2CCCC1CC(NC(=O)C1CC1)C2 (stereo not given) | 104 | 95% (inactive) | 104% (inactive) | 94% (inactive) | 104% (inactive) | 10.3% (inactive) | 93.9 | 104 | -7.07% (inactive) | 9.02% (inactive) |
| Cc1ccc(-n2ncc3c(=O)[nH]c(SCC(=O)N4CCN(c5ccccc5)CC4)nc32)cc1 | 86 | 77% (inactive) | 86% (inactive) | 92.2% (inactive) | 76.3% (inactive) | 4.85% (inactive) | 71.5 | 76.3 | -5.79% (inactive) | -1.17% (inactive) |
| O=C(OCC(=O)N1CCCCCC1)c1cccs1 | 99 | 95.5% (inactive) | 99% (inactive) | 103% (inactive) | 106% (inactive) | 9.71% (inactive) | 96.7 | 106 | -0.67% (inactive) | 1.77% (inactive) |
| COc1cc(S(=O)(=O)N2CCOCC2)ccc1NC(=O)COC(=O)c1ccccn1 | 114 | 92% (inactive) | 114% (inactive) | 85.8% (inactive) | 84.8% (inactive) | -12.8% (inactive) | 97.6 | 84.8 | -6.71% (inactive) | -0.18% (inactive) |
| Cc1ccc(S(=O)(=O)C2(C(=O)NC3CCCC3)CC2)cc1 | 148 | 87.5% (inactive) | 148% (inactive) | 104% (inactive) | 97.1% (inactive) | 9.32% (inactive) | 87.8 | 97.1 | -2.34% (inactive) | -2.22% (inactive) |
| CCC(c1nnnn1CCOC)N(Cc1ccc(C)cc1)Cc1cc2cc(OC)ccc2[nH]c1=O (stereo not given) | 115 | 89% (inactive) | 115% (inactive) | 71.9% (inactive) | 72.5% (inactive) | 7.76% (inactive) | 64.7 | 72.5 | -3.03% (inactive) | -1.77% (inactive) |
| COc1ccc2c(c1OC)C(=O)N(c1ccc3c(c1)CCC3)C2=O | 96.5 | 100% (inactive) | 96.5% (inactive) | 90.3% (inactive) | 107% (inactive) | 12.6% (inactive) | 94.9 | 107 | -3.07% (inactive) | 25.7% (inactive) |
